Legend:
[1] = molecular target: T1, Metabotropic glutamate receptor 4 (Homo sapiens, UniProt Q14833); test: Allosteric modulator activity at human mGlu4 receptor expressed in CHO cells coexpressing Gqi5 assessed as effect on calcium flux; assay type: functional, cell-based
[2] = molecular target: T1, Metabotropic glutamate receptor 4; test: Allosteric modulator activity at human mGlu4 receptor expressed in CHO cells coexpressing Gqi5 assessed as effect on calcium flux in relative to glutamate; assay type: functional, cell-based
Method in brief: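 hmGluR4/Gqi5 stably transfected CHO cells, 30,000/well, grown overnight at 37 °C, 5% CO2; loaded with 1 μM Fluo-4 AM for 45 min at 37 °C in HBSS/20 mM HEPES/2.5 mM probenecid. Baseline fluorescence read (ex 470, em 540 nm); compound preincubated ~2.5 min, then glutamate EC20, then EC80 2 min later. Ca2+ flux read; 10-point 1:3 concentration-response curves.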

T1 sequence (Q14833 whole entry): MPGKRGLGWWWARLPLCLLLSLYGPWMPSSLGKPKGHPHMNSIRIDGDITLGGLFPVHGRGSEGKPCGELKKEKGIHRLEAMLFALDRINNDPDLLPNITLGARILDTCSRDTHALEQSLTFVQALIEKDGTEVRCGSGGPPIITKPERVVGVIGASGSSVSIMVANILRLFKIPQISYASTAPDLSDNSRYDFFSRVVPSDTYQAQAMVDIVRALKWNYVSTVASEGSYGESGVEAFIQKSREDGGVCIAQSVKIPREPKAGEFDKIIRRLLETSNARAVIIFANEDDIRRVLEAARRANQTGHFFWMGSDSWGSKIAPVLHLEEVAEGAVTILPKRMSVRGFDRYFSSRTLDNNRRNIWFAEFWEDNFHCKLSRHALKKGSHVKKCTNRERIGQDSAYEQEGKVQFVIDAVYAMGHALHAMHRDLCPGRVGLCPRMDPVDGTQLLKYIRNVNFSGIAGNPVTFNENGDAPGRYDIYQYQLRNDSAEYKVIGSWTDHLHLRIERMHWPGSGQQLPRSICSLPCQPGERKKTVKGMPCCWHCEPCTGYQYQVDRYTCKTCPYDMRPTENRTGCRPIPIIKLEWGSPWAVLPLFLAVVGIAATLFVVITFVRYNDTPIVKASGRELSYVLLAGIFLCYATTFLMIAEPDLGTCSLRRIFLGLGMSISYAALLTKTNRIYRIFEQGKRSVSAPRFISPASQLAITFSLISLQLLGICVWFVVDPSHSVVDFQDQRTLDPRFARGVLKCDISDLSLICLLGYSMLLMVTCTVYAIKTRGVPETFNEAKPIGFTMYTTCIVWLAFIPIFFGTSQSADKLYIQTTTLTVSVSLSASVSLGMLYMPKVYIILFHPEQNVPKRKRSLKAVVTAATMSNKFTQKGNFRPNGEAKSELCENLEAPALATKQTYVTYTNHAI

With `Cc1cc(C)cc(NC(=O)[C@H]2CCCC[C@H]2C(=O)O)c1` the EC50 ([1]; cho) was “Not Active”.

`N#C[C@@H]1CCCC[C@@H]1C(=O)Nc1cc(Cl)cc(Cl)c1` showed an EC50 ([1]; read-out: EC50) of 2 µM and an Emax [2] of 55%.

In the case of `O=C(Nc1cc(Cl)cc(Cl)c1)[C@H]1CCCC[C@H]1C(=O)NCC1CC1`, the EC50 ([1]; read-out: EC50) is reported as 10 µM and the Emax [2] is reported as 80%.

For `O=C(Nc1cc(F)cc(F)c1)[C@H]1CCCC[C@H]1C(=O)O`, the EC50 ([1]; cho) was “Not Active”.

With `O=C(Nc1cc(Cl)cc(Cl)c1)[C@H]1CCCC[C@H]1C(=O)NC1CCCC1` the EC50 ([1]; cho) was “Not Active”.

For `O=C1[C@H]2CCCC[C@H]2C(=O)N1c1cc(Cl)cc(Cl)c1`, the EC50 ([1]; read-out: EC50) was 3.3 µM and the Emax [2] was 152%.

For `CCCNC(=O)[C@@H]1CCCC[C@@H]1C(=O)Nc1cc(Cl)cc(Cl)c1`, the EC50 ([1]; read-out: EC50) was 9.6 µM and the Emax [2] was 57%.

For `O=C(Nc1cc(Cl)cc(Cl)c1)[C@H]1CCCC[C@H]1C(=O)N1CCOCC1`, the EC50 ([1]; cho) was “Not Active”.

For `O=C(Nc1cc(Cl)cc(Cl)c1)[C@@H]1[C@H](C(=O)O)[C@H]2C=C[C@@H]1C2`, the EC50 ([1]; cho) was “Not Active”.

`O=C(NN1CCOCC1)[C@H]1CCCC[C@H]1C(=O)O` was tested, and the EC50 ([1]; cho) was “Not Active”.

In the case of `O=C(NCc1ccccc1)[C@H]1CCCC[C@H]1C(=O)O`, the EC50 ([1]; cho) is reported as “Not Active”.

In the case of `O=C(O)C1CCCN(C(=O)Nc2cc(Cl)cc(Cl)c2)C1` (stereo not given), the EC50 ([1]; cho) is reported as “Not Active”.

`CC1(C)[C@H](C(=O)Nc2cc(Cl)cc(Cl)c2)[C@@H]1C(=O)O` was tested, and the EC50 ([1]; cho) was “Not Active”.

For `O=C(Nc1cc(Cl)cc(Cl)c1)[C@H]1CC[C@H]1C(=O)O` (single isomer, unassigned), the EC50 ([1]; cho) was “Not Active”.

With `Cc1ccc(NC(=O)[C@H]2CCCC[C@H]2C(=O)O)cc1C` the EC50 ([1]; cho) was “Not Active”.

In the case of `O=C(NC1CCC1)[C@H]1CCCC[C@H]1C(=O)O`, the EC50 ([1]; cho) is reported as “Not Active”.

`O=C(Nc1ccc(F)c(F)c1)[C@H]1CCCC[C@H]1C(=O)O` was tested, and the EC50 ([1]; cho) was “Not Active”.

`CC1=CC[C@H](C(=O)Nc2cc(Cl)cc(Cl)c2)[C@H](C(=O)O)C1` was tested, and the EC50 ([1]; cho) was “Not Active”.

For `O=C(Nc1cc(Cl)cc(Cl)c1)[C@H]1CCC[C@H]1C(=O)O`, the EC50 ([1]; cho) was “Not Active”.

`O=C(Nc1cc(C(F)(F)F)cc(C(F)(F)F)c1)[C@H]1CCCC[C@H]1C(=O)O` was tested, and the EC50 ([1]; cho) was “Not Active”.

With `O=C(Nc1cc(Cl)cc(Cl)c1)[C@@H]1[C@H](C(=O)O)[C@@H]2C=C[C@H]1C2` the EC50 ([1]; cho) was “Not Active”.

With `Cc1nc(NC(=O)[C@H]2CCCC[C@H]2C(=O)O)nn1C` the EC50 ([1]; cho) was “Not Active”.

`O=C(Nc1ccccc1)[C@H]1CCCC[C@H]1C(=O)O` gave an EC50 ([1]; read-out: EC50) greater than 10 µM and an Emax [2] of 39%.

`O=C(Nc1cccc(Br)c1)[C@H]1CCCC[C@H]1C(=O)O` was tested, and the EC50 ([1]; cho) was “Not Active”.

In the case of `NC(=O)[C@@H]1CC=CC[C@@H]1C(=O)Nc1cc(Cl)cc(Cl)c1`, the EC50 ([1]; read-out: EC50) is reported as 3.1 µM and the Emax [2] is reported as 94%.

For `O=C(Nc1cc(Cl)cc(Cl)c1)[C@H]1CCCC[C@H]1c1nsc(=O)[nH]1`, the EC50 ([1]; cho) was “Not Active”.

`O=C(Nc1cc(Cl)cc(Cl)c1)[C@H]1CCCC[C@H]1C(=O)O` (relative stereo) was tested, and the EC50 ([1]; read-out: EC50) was 0.74 µM and the Emax [2] was 127%.

In the case of `CNC(=O)[C@@H]1CCCC[C@@H]1C(=O)Nc1cc(Cl)cc(Cl)c1`, the EC50 ([1]; read-out: EC50) is reported as 10 µM and the Emax [2] is reported as 106%.

With `O=C(O)CCC(=O)Nc1cc(Cl)cc(Cl)c1` the EC50 ([1]; cho) was “Not Active”.

`O=C(Nc1cc(F)cc(Cl)c1)[C@H]1CCCC[C@H]1C(=O)O` gave an EC50 ([1]; read-out: EC50) of 2 µM and an Emax [2] of 138%.

With `O=C(O)[C@@H]1CCC[C@H](C(=O)Nc2cc(Cl)cc(Cl)c2)C1` the EC50 ([1]; cho) was “Not Active”.

For `O=C(Nc1cc(Cl)cc(Cl)c1)[C@H]1CC=CC[C@H]1C(=O)O`, the EC50 ([1]; read-out: EC50) was 2.7 µM and the Emax [2] was 150%.

Work on `NC(=O)[C@@H]1CCCC[C@@H]1C(=O)Nc1cc(Cl)cc(Cl)c1` yielded an EC50 ([1]; read-out: EC50) of 0.95 µM and an Emax [2] of 104%.

With `O=C(Nc1ccccn1)[C@H]1CCCC[C@H]1C(=O)O` the EC50 ([1]; cho) was “Not Active”.

With `O=C(Nc1cc(Cl)cc(Cl)c1)[C@H]1CCCC[C@H]1C(=O)NC1CC1` the EC50 ([1]; cho) was “Not Active”.

For `CN(C)C(=O)[C@@H]1CCCC[C@@H]1C(=O)Nc1cc(Cl)cc(Cl)c1`, the EC50 ([1]; cho) was “Not Active”.

Work on `O=C(Nc1cc(Cl)cc(Cl)c1)[C@H]1CCCC[C@H]1c1nnn[nH]1` yielded an EC50 ([1]; read-out: EC50) greater than 10 µM and an Emax [2] of 152%.

With `O=C(NC1CCCCC1)[C@H]1CCCC[C@H]1C(=O)O` the EC50 ([1]; cho) was “Not Active”.
